# Calls of active or inactive are those of the source. No cut-off for these calls is given here.
# Key:
# Malme-3M = experiment: Cytotoxicity against human MALME-3M cells assessed as growth inhibition after 72 hrs by MTT assay; assay type: functional
# [1] = Cytotoxicity against human EKVX cells assessed as growth inhibition after 72 hrs by MTT assay; assay type: functional
# LoVo [2] = experiment: Anticlonogenic activity against human LoVo cells assessed as inhibition of colony formation of cells at 2.5 to 5 uM incubated for 24 hrs followed by compound washout measured after 1 to 2 weeks by crystal violet staining-based assay; assay type: functional, cell-based
# LoVo [3] = experiment: Cytotoxicity against human LoVo cells assessed as growth inhibition after 72 hrs by MTT assay; assay type: functional
# In short: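 Cells were grown in medium with 10% heat-inactivated FBS plus penicillin/streptomycin: RPMI-1640 for Jurkat and CEM, DMEM for A-431, HAM's F12 for LoVo. The doxorubicin-resistant LoVo subclone was kept with 0.1 µg/mL doxorubicin. Cells were seeded at 5x10^3 per well and pre-incubated 24 h at 37 °C.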
# NCI-H23 = experiment: Cytotoxicity against human NCI-H23 cells assessed as growth inhibition after 72 hrs by MTT assay; assay type: functional; conditions: NCI-H23, 72 h
# [4] = Cytotoxicity against human OVCAR5 cells assessed as growth inhibition after 72 hrs by MTT assay; assay type: functional; conditions: OVCAR-5, 72 h
# In short: (§1)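 NCI 60-cell-line panel screen. Compounds were tested at 5 concentrations in 10-fold dilution (10^-4 to 10^-8 M) across the full panel. GI50 was taken as the molar concentration giving 50% inhibition of net cell growth.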
# K562 = experiment: Cytotoxicity against human K562 cells assessed as growth inhibition after 72 hrs by MTT assay; assay type: functional; conditions: K562, 72 h
# SNB-75 = experiment: Cytotoxicity against human SNB75 cells assessed as growth inhibition after 72 hrs by MTT assay; assay type: functional; conditions: SNB-75, 72 h; in short: as §1
# Jurkat = experiment: Induction of ROS generation in human Jurkat cells at 500 nM after 24 hrs by HE/DCFH2-DA staining-based flow cytometry relative to control; assay type: functional, cell-based
# In short: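 Jurkat cells were exposed to 500 nM compound for 24 h, then loaded in HBSS with 2.5 µM hydroethidine or 0.1 µM H2DCFDA for 30 min at 37 °C. Flow cytometry used 488 nm excitation, with emission at 585 nm (HE) or 530 nm (DCF). Mean ± SEM of 3 experiments.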
# CCRF-CEM = experiment: Cytotoxicity against human CCRF-CEM cells assessed as growth inhibition after 72 hrs by MTT assay; assay type: functional
# LoVo [5] = experiment: Anticlonogenic activity against human LoVo cells assessed as inhibition of colony formation of cells at 0.625 to 10 uM incubated for 24 hrs followed by compound washout measured after 1 to 2 weeks by crystal violet staining-based assay; assay type: functional, cell-based
SMILES,GI50 (Malme-3M),GI50 [1],inhibition (LoVo [2]),GI50 (LoVo [3]),GI50 (NCI-H23),GI50 [4],GI50 (K562),GI50 (SNB-75),Activity (Jurkat),GI50 (CCRF-CEM),inhibition (LoVo [5])
COc1ccc2c(c1)nnc1c3cccnc3[nH]c21,1.06 µM,2.82 µM,Active,3.64 µM,5.5 µM,5.72 µM,0.22 µM,0.64 µM,Active,–,–
COc1cc2nnn3c4ncccc4c(N=O)c3c2cc1OC,2.89 µM,3.31 µM,Active,3.89 µM,2.22 µM,2.69 µM,0.21 µM,2.25 µM,Active,< 0.01 µM,–
COc1cc2nnc3c4cccnc4[nH]c3c2cc1OC,2.28 µM,2.43 µM,–,–,2.34 µM,2.53 µM,0.33 µM,1.48 µM,–,–,–
COc1ccc2c(c1)nnn1c3ncccc3c(N=O)c21,0.77 µM,3.38 µM,–,1.28 µM,5.17 µM,8.02 µM,0.11 µM,0.85 µM,Active,–,Active
O=Nc1c2cccnc2n2nnc3ccc(Cl)cc3c12,1.22 µM,1.83 µM,–,–,1.17 µM,1.38 µM,0.13 µM,1.42 µM,–,0.023 µM,–
